In ChEMBL document CHEMBL1926554, “Diarylheptanoids from the seeds of Alpinia katsumadai as heat shock factor 1 inducers” (J Nat Prod, 2011):
Activity calls are given as the source filed them. The rule behind the calls is not given here.

Tests used:
[1] = tested on: NCI-H460; assay: Cytotoxicity against human NCI-H460 cells after overnight incubation by MTT assay; format: cell-based
Procedure, shortened: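 Human non-small-cell lung cancer NCI-H460 cells. Cytotoxicity read by MTT assay. IC50 taken as the concentration (μM) giving 50% inhibition of cell growth.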

[2] = tested on: NCI-H460; assay: Induction of HSF1 expression in human NCI-H460 cells at 1 uM after 24 hrs by Western blotting relative to control; format: functional
Procedure, shortened: (§1)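 NCI-H460 (human non-small-cell lung cancer) cells treated 24 h. Lysates run on SDS-PAGE, transferred to nitrocellulose, probed with antibodies to HSF1, HSP27 and HSP70, detected by ECL. Band signals normalized to β-actin and compared with untreated cells. Mean ± SD of three independent experiments done in triplicate, p < 0.05 versus untreated.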

[3] = tested on: NCI-H460; assay: Induction of HSP70 expression in human NCI-H460 cells at 1 uM after 24 hrs by Western blotting relative to control; format: functional; procedure, shortened: as §1
[4] = tested on: NCI-H460; assay: Induction of HSP27 expression in human NCI-H460 cells at 1 uM after 24 hrs by Western blotting relative to control; format: functional; procedure, shortened: as §1

| Compound | IC50 [1] | fold change (FC) [2] | fold change (FC) [3] | fold change (FC) [4] | Activity [2] | Activity [3] | Activity [4] |
| --- | --- | --- | --- | --- | --- | --- | --- |
| CC1=C(O)C(=O)C=C2C1=CC=C1[C@@]2(C)CC[C@@]2(C)[C@@H]3C[C@](C)(C(=O)O)CC[C@]3(C)CC[C@]12C [CELASTROL] | 12.3 µM | 1.066 | 1.371 | 1.216 | – | – | – |
| COc1cc(O)c(C(/C=C/CC(O)CCc2ccccc2)c2ccc(O)cc2)c(O)c1C(=O)/C=C/c1ccccc1 (mixture of isomers) | 39.8 µM | 1.19 | 1.313 | 1.25 | – | – | – |
| COc1cc(O)c(C(/C=C/CC(O)CCc2ccc(O)cc2)c2ccc(O)cc2)c(O)c1C(=O)/C=C/c1ccccc1 (mixture of isomers) | 47.4 µM | 1.438 | 1.373 | 1.403 | – | – | – |
| Oc1ccc(CC[C@H](O)C[C@H](O)/C=C/c2ccccc2)cc1 | – | – | – | – | inactive | inactive | inactive |
| CC(=O)O[C@H]1C(=O)[C@@]2(C)[C@H]([C@H](OC(=O)c3ccccc3)[C@]3(O)C[C@H](OC(=O)[C@H](O)[C@@H](NC(=O)c4ccccc4)c4ccccc4)C(C)=C1C3(C)C)[C@]1(OC(C)=O)CO[C@@H]1C[C@@H]2O [PACLITAXEL] | 8 µM | – | – | – | – | – | – |
| COc1cc(O)c(C(/C=C/CC(O)CCc2ccccc2)c2ccc(O)cc2)c(O)c1C(=O)/C=C/c1ccc(O)cc1 (mixture of isomers) | 45.7 µM | 1.316 | 1.229 | 1.27 | – | – | – |
| O=C(/C=C/c1ccc(O)cc1)C[C@H](O)CCc1ccccc1 | – | – | – | – | inactive | inactive | inactive |
